Measured values gathered from unrelated publications.
Target: Histamine H1 receptor (HRH1, Homo sapiens, UniProt P35367)

`CN1CCC(C2c3ccccc3C=Cc3ccccc32)CC1` has a koff of 0.00035 s⁻¹ (binding).
`CCN(Cc1ccccc1C(F)(F)F)C(=O)C1CCN(S(=O)(=O)c2ccc3[nH]ncc3c2)CC1` has an inhibition of 26% (ligand displacement; radioligand; 10 µM).
With `COc1ccc(-n2nc(OCCCN3CCCCC3)ccc2=O)cc1` the inhibition was 16.7% (ligand displacement; 1 µM).
`Oc1cccc(Nc2nc(-c3ccc(F)cc3F)cs2)c1` has an inhibition of -19.9% (cell-free assay; 10 µM).
With `O=C1N=C(N2CCCCN2)S/C1=C\c1ccc(F)cc1O` the inhibition was under 10% (ligand displacement; radioligand; 10 µM).
The inhibition of `O=C(c1ccc(F)cc1)N(Cc1ccccc1)C1CCCCC1` is reported as 23% (cell-free assay; 10 µM).
With `N#Cc1cc(Cn2c(N3CCCC3)nc3ccccc32)ccc1F` the inhibition was 73% (ligand displacement; 10 µM).
The koff of `CN1CCN(C2c3ccccc3CCc3ccccc32)CC1` is reported as 0.002 s⁻¹ (binding).
The inhibition of `C[C@H](NC(=O)Nc1cc2[nH]ncc2c(CO)n1)c1ccccn1` is reported as 4.18% (cell-free assay; 10 µM).
`CN1CCN(CCCOc2ccc(=O)n(-c3ccc(Cl)c(Cl)c3)n2)CC1` gave an inhibition of 40.7% (ligand displacement; 1 µM).
For `CC(C)(C)OC(=O)N1CCCC1CNC1CCC(c2cc(F)ccc2F)(S(=O)(=O)c2ccc(Cl)cc2)CC1` (centres unmarked), the inhibition was 25.6% (cell-free assay; 10 µM).
The kon of `CN(C)CCOC1c2ccccc2CCc2ccccc21` is reported as 1.1e+06 M⁻¹ s⁻¹ (binding).
With `CCN(CC)c1ccc(C2Nc3ccc(C(=O)c4ccccc4)cc3NC3=C2C(=O)CC(C)(C)C3)cc1` (centres unmarked) the inhibition was 40% (ligand displacement; radioligand; 10 µM).
`CN1CCC(=C2c3ccccc3CCc3cccnc32)CC1` gave a koff of 0.000147 s⁻¹ (binding).
For `CCCNc1nc2ccccc2n1Cc1ccc(Cl)cc1`, the inhibition was 97.8% (ligand displacement; 10 µM).
`CN(C)CCOC1c2ccccc2C=Cc2ccccc21` has a kon of 833000 M⁻¹ s⁻¹ (binding).
`Ic1cccc2cnccc12` gave an inhibition of 0% (ligand displacement; radioligand; 10 µM).
